Data as given in the EternaBench riboswitch data.

Test system: MS2 coat protein
Assay: apparent Kd, MS2 coat protein; higher = weaker binding; RNA-MaP array; FMN 200 µM where present
Method in brief: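 On Illumina sequencing-chip clusters, designs were transcribed by stalled E. coli RNA polymerase and titrated with SNAP-549-labelled MS2 coat protein (0.7 or 1.5 nM, doubling to 3 µM), without and then with constant ligand, in 100 mM Tris-HCl pH 7.5, 80 mM KCl, 4 mM MgCl2, BSA, DTT, yeast tRNA and Tween-20. Apparent Kd is the median of filtered per-cluster curve fits to green signal normalised to red-channel RNA signal and control-cluster median Fmax.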

[1] = designed as: OFF switch for flavin mononucleotide, no ligand
[2] = ligand present: flavin mononucleotide, designed as: OFF switch for flavin mononucleotide
[3] = designed as: ON switch for flavin mononucleotide, no ligand
[4] = ligand present: flavin mononucleotide, designed as: ON switch for flavin mononucleotide

Sequence | apparent Kd [1] [nM] | apparent Kd [2] [nM] | apparent Kd [3] [nM] | apparent Kd [4] [nM]
AGCCUUAGAGGAUAUACAUGAUCCUCCAUCGCGAAAGGGCUACAUGAGGAUCACCCAUGUAGAAGGCUGAGGGA | 20.1 | 33.6 |  | 
ACAUCUCGAGCCGACGGGAGAGUACAUGAGGAUCACCCAUGUGAGGAUAUCCCUGAGAAGACGGCGGAGAAGGCACUGGGUAGG | 6.33 | 10.4 |  | 
AAAAAGUCAGGAUAUGGAAAAAAAAAAAAAAAAAAAAAAAACCAGAAGGGACAUGAGGAUCACCCAUGUAAAAA | 71.5 | 43.8 |  | 
ACCAGUGCAUCAGGAUAUCCUCACAUGAGGAUCACCCAUGUAAUGAGCCGAGGAGAAGGGAUGUGAACUCCAGUUAUCGAUCGU |  |  | 101 | 14.1
AAAAAACAUGAGGAUCACCCAUGUAAAAAAAUGGGAGGAUAUACAAAAACAAAAAAAAAAGUAGAAGGCCUGAAAA |  |  | 387 | 63.8
UAGGGCGAGUUAUGUACAAGAUACAUGAGGAUCACCCAUGUGUAGGAUAUGACCCUCAUCGCUGGUCAGAAGGGCACGAGAAUC | 234 | 314 |  | 
CCCUCACAUGAGGAUCACCCAUGUCAGGAUAUUCGAACGGUGUGUUUUUGGCCAGUUGGAAGAAGGGACAUAAA | 29.7 | 117 |  | 
CAUGGCACGUAGGAUAUCUCGCAGCCCGGCUGCAGAGAAGGACGUACAUGAGGAUCACCCAUGUAUGAUCCAAA | 24.5 | 49.2 |  | 
GUCGGAAACGACAAAAGUACCGGAGCAGAAGGCAUGUCAUAAGACAUGAGGAUCACCCAUGUGCAUGAGGAUAUGCUCCGGUAC |  |  | 5.45 | 4.68
UGUCAUAUAUAGAAGGGUAGUAGGGUUUUACAUGAGGAUCACCCAUGUAUUAUAGGAUAUGUGUAUAGUUUUUAUUCAAGUAUA | 32.8 | 25.4 |  | 
AAGCUGUGAGGAUAUACAUGAGGAUCACCCAUGUUAAGGAAGUCUUGGUUAAUUUGGAGUAGAAGGCGCUUAUU | 30.9 | 25.5 |  | 
GUAGCUAUCGGAGGAUAUCCUCAGCGGAAACGCACAUGAGGAUCACCCAUGUAAAUAAAUAAUUUGGAGAAGGCCGAUAGCUAC |  |  | 292 | 18.6
UCCACUACUGAGAAGGGAUACAUAUAAUUUUAGUCAGGAUAUCGAUACAGUGCAGCAUGAGGACAUGAGGAUCACCCAUGUAUU |  |  | 22.3 | 15.2
AAUGUCUGAGGAUAUCGUUUUUUGUACAUGAGGAUCACCCAUGUCCAAUUUUGUAUAUUACGAGAAGGCAGUGGAA | 14.9 | 22.4 |  | 
UUAGCAUACCGAGGAUAUUCAUAUAAUAAAUAAACAUGAGGAUCACCCAUGUGGCGAAAGCCUAGGGAGAAGGCGGAAUGCUUU |  |  | 177 | 28.1
GCGUAACAUGAGGAUCACCCAUGUACCCGAGAAUUCGGGUCGAGAAGGGUGACCGGUCGUUUGGCACAGGAUAUCGACGUUGUG |  |  | 19.4 | 14.5
AUAAAACAUGAGGAUCACCCAUGUCAACAAAGUCGAGGAUAUGGGCAAAUAAAAUAAGAACCAGAAGGCGAAUAAU |  |  | 398 | 36.6
UGGUACAUGGGAGGAUAUGGGUUGAUAACAUGAGGAUCACCCAUGUUAAAUAAGCCGAGAGGCUACUAGAAGGCUCAUGUACCU |  |  | 327 | 10.4
ACAAGACAUGAGGAUCACCCAUGUAAAGAAAACGCAGGAUAUGCAAAAAAAUUCAUGGGUGCAGAAGGGCGAAAAA |  |  | 68.1 | 322
GGAUUACAUGAGGAUCACCCAUGUAGAAGGCGCCUGGGAGACCAGCGCGAGGUAGAAGACCCGGGCGAGGAUAUACAGGAGGGC | 25.5 | 56.4 |  | 
